Among the data in ChEMBL document CHEMBL5154713, “Illuminating a Dark Kinase: Structure-Guided Design, Synthesis, and Evaluation of a Potent Nek1 Inhibitor and Its Effects on the Embryonic Zebrafish Pronephros” (J Med Chem, 2022) are Activity, Papp A→B and IC50 values, retold here.

Series [1] has as its target Serine/threonine-protein kinase Nek7 (Homo sapiens) (UniProt Q8TDX7). The series is described as follows: Inhibition of recombinant human NEK7 (2 to end residues) assessed as residual activity at 1 uM using FLAKSFGSPNRAYKK as substrate measured after 40 mins in presence of [gamma33P]ATP by radiometric scintillation counting method relative to control. Summed up:
(§1)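 Commercial radiometric panel of 50 kinases. Each recombinant human kinase was tested at a single compound concentration of 1 μM. ATP was set within 15 μM of the apparent Km for ATP for each kinase. Residual activity is relative to control and is the mean of two independent experiments.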

The target in series [2] is Mitogen-activated protein kinase kinase kinase 5 (Homo sapiens) (UniProt Q99683). The series is described as follows: Inhibition of recombinant human ASK1 (649 to 946 residues) assessed as residual activity at 1 uM using myelin basic protein as substrate measured after 40 mins in presence of [gamma33P]ATP by radiometric scintillation counting method. Summed up: as §1

The nature of series [3]: Toxicity in fluorescence-labelled Zebrafish pronephron assessed as increase in growth of fluid-filled cysts at 10 to 20 uM. Also on record: species or system Danio rerio. As to conditions: in vivo, dose 10-20 µM. Summed up:
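Wild-type embryos exposed from 6 hpf to E3/0.2% DMSO controls or 10 and 20 μM compound, in E3 with 75 μM PTU. At 48 h, 100 nM PT-Yellow for 20 min, washed, then returned to compound up to 96 h total. Anesthetized embryos imaged in agarose molds by widefield microscopy, 33 Z-slices. Tubule fluorescence and area quantified from summed deconvolved projections. n = 3–5.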

Series [4] has as its target Phosphatidylinositol 4,5-bisphosphate 3-kinase catalytic subunit delta isoform (Homo sapiens) (UniProt O00329). The series is described as follows: Inhibition of human full length recombinant PI3Kdelta assessed as residual activity at 1 uM using phosphatidylinositol 4,5-bisphosphate as substrate incubated for 40 mins in presence ofATP by HTRF assay relative to control.

The target in series [5] is Inhibitor of nuclear factor kappa-B kinase subunit epsilon (Homo sapiens) (UniProt Q14164). The series is described as follows: Inhibition of human full length recombinant IKKepsilon assessed as residual activity at 1 uM using casein as substrate incubated for 40 mins in presence of [gamma 33P]-ATP by radiometric scintillation counting assay relative to control. In outline: as §1

Series [6] can be described thus: Permeability across apical to basolateral side in human Caco-2 cells at pH 6.5 to 7.4 by HPLC-MS/MS analysis. The series is classed as ADME, cell-based. As to conditions: Caco-2, pH 6.5, read-out: permeability. Summed up:
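Commercial Caco-2 assay, apical-to-basolateral direction at pH 6.5/7.4. Permeability and percent recovery taken from HPLC-MS/MS peak area response. Propranolol, labetalol, colchicine and ranitidine run in parallel as references.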

Series [7] has as its target T1, Serine/threonine-protein kinase Nek1 (Homo sapiens, UniProt Q96PY6).
T1 sequence (Q96PY6 whole entry): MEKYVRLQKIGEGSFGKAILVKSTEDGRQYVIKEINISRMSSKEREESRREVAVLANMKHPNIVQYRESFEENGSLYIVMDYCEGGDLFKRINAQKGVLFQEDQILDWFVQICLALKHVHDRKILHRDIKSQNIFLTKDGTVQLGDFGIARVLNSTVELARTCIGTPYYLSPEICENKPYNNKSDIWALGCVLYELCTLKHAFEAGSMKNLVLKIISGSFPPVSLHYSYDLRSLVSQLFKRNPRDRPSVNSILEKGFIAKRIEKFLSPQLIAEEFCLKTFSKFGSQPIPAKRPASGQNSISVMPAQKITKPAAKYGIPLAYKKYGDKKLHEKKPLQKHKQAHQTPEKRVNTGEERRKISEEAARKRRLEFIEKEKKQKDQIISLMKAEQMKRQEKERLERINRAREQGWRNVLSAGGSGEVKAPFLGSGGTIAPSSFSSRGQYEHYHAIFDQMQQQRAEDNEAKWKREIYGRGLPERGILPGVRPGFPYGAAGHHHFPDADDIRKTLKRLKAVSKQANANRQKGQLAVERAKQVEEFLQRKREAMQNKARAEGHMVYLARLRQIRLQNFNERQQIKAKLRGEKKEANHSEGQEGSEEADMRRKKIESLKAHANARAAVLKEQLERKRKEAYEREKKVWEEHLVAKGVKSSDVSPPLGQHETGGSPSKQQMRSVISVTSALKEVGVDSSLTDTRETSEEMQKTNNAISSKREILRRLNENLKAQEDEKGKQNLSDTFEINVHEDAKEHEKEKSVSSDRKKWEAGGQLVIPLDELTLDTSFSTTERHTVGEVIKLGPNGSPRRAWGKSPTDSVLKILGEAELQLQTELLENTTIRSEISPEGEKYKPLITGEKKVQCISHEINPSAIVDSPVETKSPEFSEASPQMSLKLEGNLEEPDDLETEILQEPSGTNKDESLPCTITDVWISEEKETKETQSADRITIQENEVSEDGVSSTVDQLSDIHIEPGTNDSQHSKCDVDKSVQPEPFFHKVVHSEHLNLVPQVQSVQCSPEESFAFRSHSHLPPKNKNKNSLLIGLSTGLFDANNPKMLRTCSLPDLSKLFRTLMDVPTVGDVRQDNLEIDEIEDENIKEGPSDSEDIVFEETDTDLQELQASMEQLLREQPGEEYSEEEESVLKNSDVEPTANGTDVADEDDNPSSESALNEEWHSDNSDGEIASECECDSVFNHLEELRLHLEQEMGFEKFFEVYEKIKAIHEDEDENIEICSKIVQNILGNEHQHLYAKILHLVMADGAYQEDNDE
The series is described as follows: Inhibition of human recombinant NEK1 (1 to 505 residues) using RLGRDKYKTLRQIRQ as substrate incubated for 40 mins in presence of [gamma-33P]-ATP by radiometric scintillation counting assay. Summed up: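 Eurofins IC50Profiler radiometric assay on recombinant human Nek1 (1−505), ATP at 10 μM or 90 μM (near Km). Nine concentrations at half-log steps from 10 μM to 1 nM, with vehicle controls. IC50 and 95% CI obtained by four-parameter nonlinear regression. Mean of two independent experiments.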

The target of series [8] is Serine/threonine-protein kinase mTOR (Homo sapiens) (UniProt P42345). The series is described as follows: Inhibition of human full length recombinant MTOR assessed as residual activity at 1 uM incubated for 40 mins in presence of [gamma 33P]-ATP by radiometric scintillation counting assay relative to control. Summed up: as §1
The nature of series [9]: Toxicity in wild-type Zebrafish embryos assessed as lethality at 30 uM measured after 72 hrs. Also on record: species or system Danio rerio. Particulars: in vivo. Summed up: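 Wild-type zebrafish embryos with intact chorions were selected at 4 hpf, 15 per group, in E3 medium. At 6 hpf a 10× dilution of a DMSO stock was added to give final concentrations of 0.05–30 μM. Survival was scored every 24 h by heartbeat over 120 h. The 30 μM group was run in 5 replicates and the others at least in triplicate.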

A short description of series [10]: Toxicity in wild-type Zebrafish embryos assessed as effect on normal eye development at 0.05 to 30 uM measured upto 120 hrs. Also on record: species or system Danio rerio. Particulars: in vivo, dose 0.05-30 µM. Summed up:
(§2)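 Wild-type embryos, 15 per group with intact chorions, dosed at 6 hpf with 0.05–30 μM final concentrations in E3, diluted from a DMSO stock. Survival checked every 24 h by heartbeat over 120 h, and phenotypes assessed visually. At least triplicate, 5 replicates at 30 μM.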

The nature of series [11]: Toxicity in wild-type Zebrafish embryos assessed as effect on ordinary heartbeat at 0.05 to 30 uM measured upto 120 hrs. On the set-up: species or system Danio rerio. As to conditions: in vivo, dose 0.05-30 µM. In outline: as §2

Chain of Serine/threonine-protein kinase Nek7 (Homo sapiens) (Q8TDX7 whole entry, looked up): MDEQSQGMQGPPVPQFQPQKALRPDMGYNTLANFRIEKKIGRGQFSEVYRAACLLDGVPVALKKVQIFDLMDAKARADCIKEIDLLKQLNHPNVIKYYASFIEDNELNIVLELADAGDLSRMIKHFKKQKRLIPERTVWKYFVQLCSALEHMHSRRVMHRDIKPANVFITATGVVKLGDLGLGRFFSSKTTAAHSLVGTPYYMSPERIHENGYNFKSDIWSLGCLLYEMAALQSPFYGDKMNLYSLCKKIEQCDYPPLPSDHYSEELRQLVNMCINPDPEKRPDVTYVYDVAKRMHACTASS
Chain of Inhibitor of nuclear factor kappa-B kinase subunit epsilon (Homo sapiens) (Q14164 whole entry): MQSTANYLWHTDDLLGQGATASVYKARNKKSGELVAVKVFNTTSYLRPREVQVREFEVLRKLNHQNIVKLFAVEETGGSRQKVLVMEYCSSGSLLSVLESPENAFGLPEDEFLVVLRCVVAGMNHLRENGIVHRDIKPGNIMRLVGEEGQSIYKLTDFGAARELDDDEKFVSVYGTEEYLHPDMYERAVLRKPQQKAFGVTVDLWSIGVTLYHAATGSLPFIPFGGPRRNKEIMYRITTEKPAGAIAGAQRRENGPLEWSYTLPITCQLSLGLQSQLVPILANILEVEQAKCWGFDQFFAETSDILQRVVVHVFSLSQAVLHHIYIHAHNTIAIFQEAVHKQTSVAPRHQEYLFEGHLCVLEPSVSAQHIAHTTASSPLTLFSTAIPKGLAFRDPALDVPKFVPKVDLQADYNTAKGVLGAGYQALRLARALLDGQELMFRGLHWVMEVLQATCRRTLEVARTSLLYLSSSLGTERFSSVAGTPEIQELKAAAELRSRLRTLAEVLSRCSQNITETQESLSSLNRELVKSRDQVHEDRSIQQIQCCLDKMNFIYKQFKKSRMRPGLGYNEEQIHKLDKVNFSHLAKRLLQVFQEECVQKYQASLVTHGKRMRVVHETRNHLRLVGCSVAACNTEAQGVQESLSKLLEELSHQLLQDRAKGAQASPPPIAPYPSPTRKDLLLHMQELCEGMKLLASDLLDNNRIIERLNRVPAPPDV
Chain of Mitogen-activated protein kinase kinase kinase 5 (Homo sapiens) (Q99683 whole entry, the tested form may be a part): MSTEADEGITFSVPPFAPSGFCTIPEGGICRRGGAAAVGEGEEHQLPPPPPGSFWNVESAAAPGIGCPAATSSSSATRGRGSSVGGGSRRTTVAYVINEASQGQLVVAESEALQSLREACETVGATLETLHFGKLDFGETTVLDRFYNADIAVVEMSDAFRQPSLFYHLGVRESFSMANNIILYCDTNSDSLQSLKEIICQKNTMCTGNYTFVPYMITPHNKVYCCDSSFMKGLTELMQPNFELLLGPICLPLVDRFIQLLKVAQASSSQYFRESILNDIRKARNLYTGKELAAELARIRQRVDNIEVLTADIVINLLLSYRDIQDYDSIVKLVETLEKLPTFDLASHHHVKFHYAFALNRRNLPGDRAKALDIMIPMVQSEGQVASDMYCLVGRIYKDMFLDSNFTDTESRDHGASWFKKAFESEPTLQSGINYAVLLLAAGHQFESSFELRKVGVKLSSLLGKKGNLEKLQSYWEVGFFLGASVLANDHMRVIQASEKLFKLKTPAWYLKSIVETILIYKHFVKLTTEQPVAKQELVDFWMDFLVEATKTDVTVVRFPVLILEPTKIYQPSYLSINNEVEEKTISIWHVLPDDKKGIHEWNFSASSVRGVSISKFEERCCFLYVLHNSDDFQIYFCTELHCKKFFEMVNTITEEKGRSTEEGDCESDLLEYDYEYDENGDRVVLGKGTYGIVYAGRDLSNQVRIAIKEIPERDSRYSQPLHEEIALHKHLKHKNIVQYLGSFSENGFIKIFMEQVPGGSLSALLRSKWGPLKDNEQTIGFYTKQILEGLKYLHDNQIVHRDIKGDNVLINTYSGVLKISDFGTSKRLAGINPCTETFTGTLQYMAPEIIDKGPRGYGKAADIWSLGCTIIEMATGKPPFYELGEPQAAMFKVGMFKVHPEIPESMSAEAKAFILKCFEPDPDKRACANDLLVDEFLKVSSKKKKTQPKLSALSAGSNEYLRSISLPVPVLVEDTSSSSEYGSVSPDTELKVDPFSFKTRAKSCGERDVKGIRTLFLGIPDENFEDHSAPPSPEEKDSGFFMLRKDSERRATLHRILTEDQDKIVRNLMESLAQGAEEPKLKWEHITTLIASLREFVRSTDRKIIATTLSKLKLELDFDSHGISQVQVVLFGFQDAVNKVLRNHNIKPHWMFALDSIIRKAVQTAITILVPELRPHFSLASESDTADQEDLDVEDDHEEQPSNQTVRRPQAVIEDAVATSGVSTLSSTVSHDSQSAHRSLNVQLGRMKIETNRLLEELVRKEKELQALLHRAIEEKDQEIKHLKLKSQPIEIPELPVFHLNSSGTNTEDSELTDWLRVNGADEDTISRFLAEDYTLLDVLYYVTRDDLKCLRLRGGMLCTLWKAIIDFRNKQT
Chain of Phosphatidylinositol 4,5-bisphosphate 3-kinase catalytic subunit delta isoform (Homo sapiens) (O00329 whole entry, canonical isoform): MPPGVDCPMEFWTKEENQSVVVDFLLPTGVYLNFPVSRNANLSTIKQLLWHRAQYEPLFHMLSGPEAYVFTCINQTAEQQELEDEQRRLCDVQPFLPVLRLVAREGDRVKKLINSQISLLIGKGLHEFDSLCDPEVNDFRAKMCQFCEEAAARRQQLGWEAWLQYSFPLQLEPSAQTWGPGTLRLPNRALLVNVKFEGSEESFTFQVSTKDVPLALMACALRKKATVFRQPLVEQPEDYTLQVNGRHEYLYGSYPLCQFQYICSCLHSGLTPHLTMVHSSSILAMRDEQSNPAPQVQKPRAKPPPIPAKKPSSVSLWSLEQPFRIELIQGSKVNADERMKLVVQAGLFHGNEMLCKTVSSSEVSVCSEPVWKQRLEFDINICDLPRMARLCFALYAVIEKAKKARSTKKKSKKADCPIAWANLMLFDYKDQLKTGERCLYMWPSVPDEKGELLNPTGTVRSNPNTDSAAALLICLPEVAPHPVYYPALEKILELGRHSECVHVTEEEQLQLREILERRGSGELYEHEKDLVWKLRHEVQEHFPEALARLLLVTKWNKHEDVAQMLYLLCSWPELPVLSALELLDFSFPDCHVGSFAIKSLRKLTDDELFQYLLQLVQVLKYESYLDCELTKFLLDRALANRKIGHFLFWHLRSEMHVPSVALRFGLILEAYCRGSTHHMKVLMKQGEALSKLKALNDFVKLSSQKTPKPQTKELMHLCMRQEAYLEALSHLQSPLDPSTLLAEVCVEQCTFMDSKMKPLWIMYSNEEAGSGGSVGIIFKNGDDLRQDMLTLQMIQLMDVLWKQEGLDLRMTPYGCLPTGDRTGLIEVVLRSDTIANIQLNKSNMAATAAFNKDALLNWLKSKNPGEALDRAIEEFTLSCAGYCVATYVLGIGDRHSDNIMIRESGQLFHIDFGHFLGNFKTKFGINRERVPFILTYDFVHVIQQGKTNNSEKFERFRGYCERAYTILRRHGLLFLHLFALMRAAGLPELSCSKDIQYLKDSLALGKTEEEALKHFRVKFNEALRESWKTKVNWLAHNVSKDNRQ

For `O=S(=O)(N[C@@H](CO)Cc1c[nH]c2ccccc12)c1ccc(-c2ccnc3[nH]ccc23)cc1`, the Activity was above 75% in series [1]; above 75% in [2]; “Toxic” in [3]; above 75% in series [4]; above 75% in [5]; above 75% in series [8]. Also, the Activity entry is “Toxic” in [9], “Non-Toxic” in series [10] and “Non-Toxic” in [11]. Besides, the Papp A→B in [6] was determined as 3.4 ×10⁻⁶ cm/s. For the same compound, the IC50 in series [7] came out at 330 nM.
